Measured values taken from ChEMBL document CHEMBL3085648, “Enhancement of kinase selectivity in a potent class of arylamide FMS inhibitors” (Bioorg Med Chem Lett, 2013).
pIC50: −log10 of the molar value.

How the values were obtained:
[1] = Metabolic stability in rat liver microsomes assessed as compound remaining after 10 mins; type: ADME; conditions: read-out: Stability
How it was run: (§1)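 Compound was incubated with human, mouse or rat liver microsomal preparations. Stability is the percent of compound remaining after 10 min.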

[2] = Metabolic stability in mouse liver microsomes assessed as compound remaining after 10 mins; type: ADME, Microsome; conditions: liver microsomes, read-out: Stability; how it was run: as §1
[3] = target: Mast/stem cell growth factor receptor Kit (Homo sapiens, UniProt P10721); assay: Inhibition of KIT (unknown origin)
Chain of Mast/stem cell growth factor receptor Kit (P10721 whole entry): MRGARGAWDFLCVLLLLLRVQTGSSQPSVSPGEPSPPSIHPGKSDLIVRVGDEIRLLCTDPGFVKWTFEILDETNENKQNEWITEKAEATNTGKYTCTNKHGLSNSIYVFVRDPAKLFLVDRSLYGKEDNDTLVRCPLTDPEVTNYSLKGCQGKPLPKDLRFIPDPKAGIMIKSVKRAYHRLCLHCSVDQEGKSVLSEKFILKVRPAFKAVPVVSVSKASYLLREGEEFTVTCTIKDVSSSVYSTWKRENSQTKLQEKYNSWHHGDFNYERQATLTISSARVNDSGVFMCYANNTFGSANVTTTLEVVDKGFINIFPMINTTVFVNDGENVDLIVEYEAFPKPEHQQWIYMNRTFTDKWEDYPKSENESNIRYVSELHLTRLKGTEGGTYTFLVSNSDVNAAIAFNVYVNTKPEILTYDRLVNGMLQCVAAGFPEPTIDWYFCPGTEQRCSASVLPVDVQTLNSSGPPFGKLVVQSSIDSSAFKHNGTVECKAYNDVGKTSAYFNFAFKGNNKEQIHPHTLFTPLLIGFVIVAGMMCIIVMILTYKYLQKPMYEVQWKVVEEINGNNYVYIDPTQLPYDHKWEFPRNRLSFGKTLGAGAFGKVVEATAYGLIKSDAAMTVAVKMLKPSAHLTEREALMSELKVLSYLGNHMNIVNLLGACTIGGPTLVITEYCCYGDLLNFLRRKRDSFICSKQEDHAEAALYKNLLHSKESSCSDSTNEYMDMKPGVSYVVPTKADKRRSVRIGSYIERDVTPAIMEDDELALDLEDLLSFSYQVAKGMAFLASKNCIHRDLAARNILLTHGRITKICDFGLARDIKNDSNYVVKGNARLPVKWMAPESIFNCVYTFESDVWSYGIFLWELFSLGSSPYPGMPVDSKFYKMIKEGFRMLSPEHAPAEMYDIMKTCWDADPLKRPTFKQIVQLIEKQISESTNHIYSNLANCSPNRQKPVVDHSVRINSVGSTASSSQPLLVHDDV

[4] = Metabolic stability in human liver microsomes assessed as compound remaining after 10 mins; type: ADME; conditions: liver microsomes, read-out: Stability; how it was run: as §1
[5] = target: T1, Macrophage colony-stimulating factor 1 receptor (Mus musculus, UniProt P09581); assay: Inhibition of FMS in mouse BMDM cells; type: cell-based
T1 sequence (P09581 whole entry): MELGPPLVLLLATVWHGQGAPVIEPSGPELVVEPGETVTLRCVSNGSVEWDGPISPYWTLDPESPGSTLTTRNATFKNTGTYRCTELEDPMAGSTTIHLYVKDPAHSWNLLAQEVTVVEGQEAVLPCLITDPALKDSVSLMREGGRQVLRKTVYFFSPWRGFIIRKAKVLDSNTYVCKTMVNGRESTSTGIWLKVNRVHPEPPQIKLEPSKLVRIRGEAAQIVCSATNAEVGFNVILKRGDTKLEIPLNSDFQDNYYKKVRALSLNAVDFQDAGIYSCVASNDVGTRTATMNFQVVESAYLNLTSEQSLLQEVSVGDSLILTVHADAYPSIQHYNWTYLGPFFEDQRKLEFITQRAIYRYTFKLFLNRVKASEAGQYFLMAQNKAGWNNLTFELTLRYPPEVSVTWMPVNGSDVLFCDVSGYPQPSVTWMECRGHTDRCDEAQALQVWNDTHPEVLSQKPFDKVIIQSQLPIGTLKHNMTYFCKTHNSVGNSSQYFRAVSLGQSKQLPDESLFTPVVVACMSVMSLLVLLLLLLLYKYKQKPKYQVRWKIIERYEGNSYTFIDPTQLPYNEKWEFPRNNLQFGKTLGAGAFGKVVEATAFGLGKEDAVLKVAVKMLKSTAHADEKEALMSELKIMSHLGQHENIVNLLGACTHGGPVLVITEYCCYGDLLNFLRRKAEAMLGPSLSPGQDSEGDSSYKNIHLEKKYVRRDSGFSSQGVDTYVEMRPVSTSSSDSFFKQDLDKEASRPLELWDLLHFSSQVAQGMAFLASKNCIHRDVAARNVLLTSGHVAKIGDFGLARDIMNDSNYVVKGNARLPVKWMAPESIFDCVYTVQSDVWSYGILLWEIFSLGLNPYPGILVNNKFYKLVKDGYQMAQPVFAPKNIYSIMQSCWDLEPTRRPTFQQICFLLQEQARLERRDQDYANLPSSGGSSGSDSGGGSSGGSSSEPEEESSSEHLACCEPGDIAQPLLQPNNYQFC

Mus musculus [6] = assay: Inhibition of CSF-1-induced c-fos gene expression in mouse spleen at 30 mg/kg, po after 6 hrs; type: functional
How it was run: (§2)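 In the mouse pharmacodynamic model, compound was given orally. Spleen c-fos mRNA induced by an iv injection of CSF-1 was measured 6 or 8 h after dosing.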

Mus musculus [7] = assay: Inhibition of CSF-1-induced c-fos gene expression in mouse spleen at 40 mg/kg, po after 6 hrs; type: functional; how it was run: as §2
Mo7e = assay: Selectivity ratio of IC50 for KIT in human Mo7e cells to IC50 for FMS in mouse BMDM cells; type: cell-based
How it was run: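 Cellular selectivity was calculated as Mo7e IC50 divided by BMDM IC50. Mo7e IC50 came from SCF-dependent proliferation of Mo7e leukemia cells. BMDM IC50 came from proliferation of murine bone marrow-derived macrophages.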

COCCN1CCN(C(C)(C)c2ccc(NC(=O)c3nc(C#N)c[nH]3)c(C3=CCC(C)(C)CC3)c2)CC1
remaining at 10 min [1]: 40% | remaining at 10 min [2]: 73% | pIC50 [3]: 6.68 | remaining at 10 min [4]: 72%

N#Cc1cnc(C(=O)Nc2ccc(CN3CCOCC3)cc2C2=CCCCC2)[nH]1
remaining at 10 min [2]: 5% | pIC50 [5]: 7.70 | remaining at 10 min [4]: 71%

COCCN(C)C(C)(C)c1ccc(NC(=O)c2nc(C#N)c[nH]2)c(C2=CCC(C)(C)CC2)c1
remaining at 10 min [1]: 13% | remaining at 10 min [4]: 11%

CC1(C)CC=C(c2cc(C(N)=O)ccc2NC(=O)c2nc(C#N)c[nH]2)CC1
pIC50 [5]: 7.49

CC1(C)CC=C(c2cc(C(C)(C)N3CCS(=O)(=O)CC3)ccc2NC(=O)c2nc(C#N)c[nH]2)CC1
remaining at 10 min [1]: 98% | remaining at 10 min [2]: 84% | pIC50 [3]: 6.60 | inhibition in vivo at 30 mg/kg (Mus musculus [6]): 8% | remaining at 10 min [4]: 112%

N#Cc1cnc(C(=O)Nc2ccc(Cc3nnn[nH]3)cc2C2=CCCCC2)[nH]1
pIC50 [5]: < 6.52

CN1CCN(C(C)(C)c2ccc(NC(=O)c3ncc(C#N)[nH]3)c(C3=CCC(C)(C)CC3)c2)CC1
inhibition in vivo at 40 mg/kg (Mus musculus [7]): 0% | remaining at 10 min [1]: 16% | remaining at 10 min [2]: 110% | remaining at 10 min [4]: 103%

CN(C)CC(=O)N1CCC(c2ccc(NC(=O)c3nc(C#N)c[nH]3)c(C3=CCCCC3)c2)CC1
remaining at 10 min [1]: 77% | Ratio IC50 (Mo7e): 15

CC1(C)CC=C(c2cc(Cc3nnn[nH]3)ccc2NC(=O)c2ncc(C#N)[nH]2)CC1
pIC50 [5]: < 7.00

N#Cc1cnc(C(=O)Nc2ccc(S(N)(=O)=O)cc2C2=CCCCC2)[nH]1
pIC50 [5]: < 6.82

N#Cc1c[nH]c(C(=O)Nc2ccc(C(N)=O)cc2C2=CCCCC2)n1
pIC50 [5]: 7.47

N#Cc1cnc(C(=O)Nc2ccc(CCN3CCOCC3)cc2C2=CCCCC2)[nH]1
remaining at 10 min [2]: 2% | pIC50 [5]: 8.74 | remaining at 10 min [4]: 46%

CC1(C)CC=C(c2cc(C(C)(C)NCCN3CCOCC3)ccc2NC(=O)c2nc(C#N)c[nH]2)CC1
remaining at 10 min [1]: 90% | remaining at 10 min [2]: 62% | pIC50 [3]: 7.04 | pIC50 [5]: 8.24 | inhibition in vivo at 30 mg/kg (Mus musculus [6]): 14% | remaining at 10 min [4]: 82%

CC1(C)CC=C(c2cc(C(C)(C)OCCN3CCOCC3)ccc2NC(=O)c2nc(C#N)c[nH]2)CC1
remaining at 10 min [1]: 44% | remaining at 10 min [2]: 93% | pIC50 [3]: 7.24 | remaining at 10 min [4]: 38%

CC1(C)CC=C(c2cc(CCN3CCOCC3)ccc2NC(=O)c2ncc(C#N)[nH]2)CC1
remaining at 10 min [2]: 49% | remaining at 10 min [4]: 66%

CC(C)(O)Cc1ccc(NC(=O)c2nc(C#N)c[nH]2)c(C2=CCCCC2)c1
remaining at 10 min [1]: 47% | remaining at 10 min [2]: 61% | pIC50 [5]: 7.49 | remaining at 10 min [4]: 66%

N#Cc1c[nH]c(C(=O)Nc2ccc(CCS(N)(=O)=O)cc2C2=CCCCC2)n1
pIC50 [5]: 7.27

CN(C)C(=O)c1ccc(NC(=O)c2nc(C#N)c[nH]2)c(C2=CCC(C)(C)CC2)c1
pIC50 [5]: 6.89

CC1(C)CC=C(c2cc(CCO)ccc2NC(=O)c2ncc(C#N)[nH]2)CC1
remaining at 10 min [2]: 41% | pIC50 [5]: 7.74 | remaining at 10 min [4]: 74%

CN(CCS(C)(=O)=O)C(C)(C)c1ccc(NC(=O)c2nc(C#N)c[nH]2)c(C2=CCC(C)(C)CC2)c1
pIC50 [5]: 7.68

CC1(C)CC=C(c2cc(C(C)(C)NCCO)ccc2NC(=O)c2nc(C#N)c[nH]2)CC1
Ratio IC50 (Mo7e): 32 | pIC50 [5]: 8.11

N#Cc1c[nH]c(C(=O)Nc2ccc(CCC(=O)O)cc2C2=CCCCC2)n1
remaining at 10 min [1]: 19% | remaining at 10 min [4]: 83%

CC1(C)CC=C(c2cc(C(=O)O)ccc2NC(=O)c2nc(C#N)c[nH]2)CC1
pIC50 [5]: < 6.52
